≈ marks a conversion by molar mass, not a printed value. Calls of active or inactive are those of the source. The rule behind the calls is not given here.
How the values were obtained:
Assay type in all cases: functional
[1] = test system: Aspergillus flavus; assay: Antifungal activity against Aspergillus flavus at 1000 ppm; conditions: for zone of inhibition at 1000 ppm: read-out: DIZ
Method in brief: (§1)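 Agar well diffusion against clinical isolates (A. flavus mold; C. albicans yeast); standardized spore suspension 10⁴ CFU/mL. Compounds dissolved in DMSO as a parent stock, diluted to test levels (100, 300, 500, 1000 ppm).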

[2] = test system: Candida albicans; assay: Antifungal activity against Candida albicans at 300 ppm; conditions: for zone of inhibition at 300 ppm: read-out: DIZ; method in brief: as §1
[3] = test system: Aspergillus flavus; assay: Antifungal activity against Aspergillus flavus at 100 ppm
Method in brief: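 Clinical isolate of A. flavus (mold) tested by agar diffusion, well technique, using a standardized spore suspension of 10⁴ CFU/mL. Compounds were dissolved in dimethylsulphoxide and diluted from a parent stock.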

[4] = test system: Aspergillus flavus; assay: Antifungal activity against Aspergillus flavus by agar diffusion technique
Method in brief: (§2)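 Clinical isolates (A. flavus mold; C. albicans yeast), spore suspension standardized at 10⁴ CFU/mL. DMSO stocks diluted to a concentration series. Approximate MIC by agar diffusion (well technique), taken as the concentration giving minimal inhibition around the well.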

[5] = test system: Candida albicans; assay: Antifungal activity against Candida albicans at 500 ppm; conditions: for zone of inhibition at 500 ppm: read-out: DIZ; method in brief: as §1
[6] = test system: Aspergillus flavus; assay: Antifungal activity against Aspergillus flavus at 300 ppm; conditions: for zone of inhibition at 300 ppm: read-out: DIZ; method in brief: as §1
[7] = test system: Aspergillus flavus; assay: Antifungal activity against Aspergillus flavus at 500 ppm; conditions: for zone of inhibition at 500 ppm: read-out: DIZ; method in brief: as §1
[8] = test system: Candida albicans; assay: Antifungal activity against Candida albicans at 100 ppm; conditions: for zone of inhibition at 100 ppm: read-out: DIZ; method in brief: as §1
[9] = test system: Aspergillus flavus; assay: Antifungal activity against Aspergillus flavus up to 24 hrs
Method in brief: (§3)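 MFC in tubes of standardized spore suspension (10⁴ CFU/mL) of clinical isolates, each dosed with compound at increasing concentrations starting from the MIC. Controls: solvent at its highest level, and fluconazole. CFU counted and viability checked at intervals over 0–24 h. MFC is the lowest concentration killing about 99% of viable CFU.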

[10] = test system: Candida albicans; assay: Antifungal activity against Candida albicans by agar diffusion technique; method in brief: as §2
[11] = test system: Candida albicans; assay: Antifungal activity against Candida albicans at 1000 ppm; conditions: read-out: DIZ; method in brief: as §1
[12] = test system: Candida albicans; assay: Antifungal activity against Candida albicans up to 24 hrs; method in brief: as §3

| Compound | zone of inhibition at 1000 ppm [1] [mm] | zone of inhibition at 300 ppm [2] [mm] | diameter of the inhibition zone (DIZ) [3] | MIC [4] | zone of inhibition at 500 ppm [5] [mm] | diameter of the inhibition zone (DIZ) [6] | zone of inhibition at 500 ppm [7] [mm] | diameter of the inhibition zone (DIZ) [8] | MFC [9] | MIC [10] [µg/mL] | zone of inhibition at 1000 ppm [11] [mm] | MFC [12] | diameter of the inhibition zone (DIZ) [7] | diameter of the inhibition zone (DIZ) [2] | zone of inhibition at 100 ppm [8] [mm] | diameter of the inhibition zone (DIZ) [1] | zone of inhibition at 100 ppm ([3]; read-out: DIZ) [mm] | MFC [4] [µg/mL] | zone of inhibition at 300 ppm [6] [mm] | diameter of the inhibition zone (DIZ) [5] |
| --- | --- | --- | --- | --- | --- | --- | --- | --- | --- | --- | --- | --- | --- | --- | --- | --- | --- | --- | --- | --- |
| O=C(O)CCn1nc2sc3ccccc3n2c1=S | 10 | < 10 | inactive | 500 µg/mL (≈ 1790 µM) | 10 | inactive | < 10 | inactive | inactive | 300 (≈ 1070 µM) | > 16 | inactive | – | – | – | – | – | – | – | – |
| COC(=O)CCn1nc2sc3ccccc3n2c1=S | < 10 | < 10 | inactive | 1000 µg/mL (≈ 3410 µM) | < 10 | inactive | – | inactive | inactive | 300 (≈ 1020 µM) | > 16 | inactive | inactive | – | – | – | – | – | – | – |
| COC(=O)[C@H](CCSC)NC(=O)CCn1nc2sc3ccccc3n2c1=S | < 10 | – | inactive | 1000 µg/mL (≈ 2360 µM) | < 10 | inactive | – | inactive | inactive | 500 (≈ 1180 µM) | 10 | inactive | inactive | inactive | – | – | – | – | – | – |
| COC(=O)[C@H](Cc1ccc(O)cc1)NC(=O)CSc1nnc2sc3ccccc3n12 | < 10 | < 10 | inactive | 1000 µg/mL (≈ 2260 µM) | > 16 | inactive | – | – | inactive | 100 (≈ 226 µM) | > 16 | inactive | inactive | – | < 10 | – | – | – | – | – |
| Sc1nc2ccccc2s1 [2-MERCAPTOBENZOTHIAZOLE] | 10 | < 10 | inactive | 500 µg/mL (≈ 2990 µM) | 10 | inactive | < 10 | – | inactive | 100 (≈ 598 µM) | > 16 | 500 µg/mL (≈ 2990 µM) | – | – | < 10 | – | – | – | – | – |
| O=C(O)CCSc1nnc2sc3ccccc3n12 | 10 | < 10 | inactive | 500 µg/mL (≈ 1790 µM) | 10 | inactive | < 10 | inactive | inactive | 300 (≈ 1070 µM) | > 16 | inactive | – | – | – | – | – | – | – | – |
| NNC(=O)CSc1nnc2sc3ccccc3n12 | – | < 10 | inactive | inactive | 10 | inactive | – | – | inactive | 100 (≈ 358 µM) | > 16 | 500 µg/mL (≈ 1790 µM) | inactive | – | < 10 | inactive | – | – | – | – |
| O=C(CCSc1nnc2sc3ccccc3n12)N(C(=O)NC1CCCCC1)C1CCCCC1 | < 10 | < 10 | inactive | 1000 µg/mL (≈ 2060 µM) | 10 | inactive | – | inactive | inactive | 300 (≈ 618 µM) | > 16 | inactive | inactive | – | – | – | – | – | – | – |
| OC(Cn1cncn1)(Cn1cncn1)c1ccc(F)cc1F [FLUCONAZOLE] | > 16 | 10 | – | – | > 16 | – | > 16 | – | 300 µg/mL (≈ 980 µM) | 100 (≈ 327 µM) | > 16 | 300 µg/mL (≈ 980 µM) | – | – | < 10 | – | < 10 | 100 (≈ 327 µM) | 10 | – |
| COC(=O)[C@H](CC(C)C)NC(=O)CSc1nnc2sc3ccccc3n12 | – | – | inactive | inactive | < 10 | inactive | – | inactive | inactive | 500 (≈ 1270 µM) | 10 | inactive | inactive | inactive | – | inactive | – | – | – | – |
| COC(=O)C(NC(=O)CSc1nnc2sc3ccccc3n12)C(C)O (racemic) | 10 | – | inactive | 1000 µg/mL (≈ 2630 µM) | < 10 | inactive | – | inactive | inactive | 500 (≈ 1310 µM) | 10 | inactive | inactive | inactive | – | – | – | – | – | – |
| O=C(CCn1nc2sc3ccccc3n2c1=S)N(C(=O)NC1CCCCC1)C1CCCCC1 | > 16 | 10 | inactive | 300 µg/mL (≈ 618 µM) | > 16 | – | 10 | – | inactive | 100 (≈ 206 µM) | > 16 | 500 µg/mL (≈ 1030 µM) | – | – | < 10 | – | – | – | < 10 | – |
| COC(=O)CNC(=O)CSc1nnc2sc3ccccc3n12 | < 10 | – | inactive | 1000 µg/mL (≈ 2970 µM) | < 10 | inactive | – | inactive | inactive | 500 (≈ 1490 µM) | 10 | inactive | inactive | inactive | – | – | – | – | – | – |
| NNC(=O)CCn1nc2sc3ccccc3n2c1=S | – | – | inactive | inactive | – | inactive | – | inactive | inactive | 1000 (≈ 3410 µM) | < 10 | inactive | inactive | inactive | – | inactive | – | – | – | inactive |
| O=C(CSc1nnc2sc3ccccc3n12)N(C(=O)NC1CCCCC1)C1CCCCC1 | > 16 | < 10 | inactive | 300 µg/mL (≈ 636 µM) | 10 | – | 10 | – | 500 µg/mL (≈ 1060 µM) | 100 (≈ 212 µM) | > 16 | inactive | – | – | < 10 | – | – | – | < 10 | – |
